# Source: PubChem BioAssay
# BAP1 block = human BAP1 deubiquitinase inhibition | AID 436 | calls only at 20 µM | 72,000 tested, 0.48% active | Q92560 | recombinant BAP1, Ub-AMC hydrolysis fluorescence kinetic; active compounds read low;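 active = activity remaining at or below 50% of control, provided the compound also passes the data quality filters; inactive = the rest, including low values that fail the filters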;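 also: 100% = DMSO wells rate and 0% = substrate alone blank rate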
# Target sequence (Q92560 whole entry, looked up): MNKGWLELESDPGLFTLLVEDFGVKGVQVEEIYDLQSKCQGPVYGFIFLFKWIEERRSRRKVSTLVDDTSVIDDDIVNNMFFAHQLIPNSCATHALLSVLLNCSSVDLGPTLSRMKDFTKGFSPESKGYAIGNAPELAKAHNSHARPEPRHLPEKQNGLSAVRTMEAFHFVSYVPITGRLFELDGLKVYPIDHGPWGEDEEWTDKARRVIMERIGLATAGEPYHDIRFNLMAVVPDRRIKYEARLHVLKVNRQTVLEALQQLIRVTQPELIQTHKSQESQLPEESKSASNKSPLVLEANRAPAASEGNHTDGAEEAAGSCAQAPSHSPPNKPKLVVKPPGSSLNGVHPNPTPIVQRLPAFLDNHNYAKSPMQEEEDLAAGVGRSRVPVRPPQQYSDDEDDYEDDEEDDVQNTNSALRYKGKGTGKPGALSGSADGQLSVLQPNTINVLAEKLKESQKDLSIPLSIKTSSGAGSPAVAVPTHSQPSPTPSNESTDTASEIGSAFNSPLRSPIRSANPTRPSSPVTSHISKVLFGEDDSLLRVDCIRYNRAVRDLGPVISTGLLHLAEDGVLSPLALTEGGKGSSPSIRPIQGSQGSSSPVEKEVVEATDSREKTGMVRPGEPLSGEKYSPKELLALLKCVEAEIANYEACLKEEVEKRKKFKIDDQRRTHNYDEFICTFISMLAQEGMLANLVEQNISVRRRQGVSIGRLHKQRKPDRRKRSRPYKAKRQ
# HER2 expr 66K = lowers expression of human Her2 kinase; P04626; SKBR-3 HER2 protein level, AlphaScreen, 18-24 h; active compounds read low; HER2 level % of control, % at 10 µM; 65,000 tested, 0.69% active; AID 645;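 active = HER2 level under 5% of the carrier-only control; inconclusive = no clear call, values can overlap the other calls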;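 also: 100% = DMSO carrier and 0% = 500 nM PU-H71 HSP90 inhibitor; lower value means stronger loss of Her2 protein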
# JNK3 blocker = inhibitors of human JNK3 kinase; P53779; purified JNK3 kinase activity, HTS; inhibition, % at 8 µM; 60,000 tested, 0.61% active; AID 746; in the data active = inhibition above about 17%;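 also: 0% = DMSO and 100% = reference inhibitor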
# M1 agonist = agonists of M1 muscarinic receptor; CHO-M1 cells, Fluo-4 calcium fluorescence, agonist mode; active compounds read high; B-score at 10 µM; 64,000 tested, 3% active; AID 626;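 active = fluorescence rise, raw or as B-score row- and column-corrected plate score, outside the 99.7% band of its plate's samples, either direction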
# HEK293 NFkB inh = lowers PMA/ionomycin-induced NF-kB signal in HEK293 cells; HEK-293 NF-kB luciferase reporter, luminescence; inhibition, % at 3 µM; 62,000 tested, 0.21% active;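 active = inhibition above the mean of all tested compounds plus 3 SD, cut at about 40% in these data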;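 also: 0% = stimulated DMSO wells and 100% = 10 µM reference inhibitor 5653914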
#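 Signal: luciferase luminescence; Material: HEK-293 cells with stable firefly luciferase reporter driven by four HIV NF-kB elements; Probe or stimulus: PMA with ionomycin; Replication: tested once; Times: 1 h compound pretreatment, then 16 h stimulation at 37 °C, 5% CO2; Benchmarks: DMSO and 10 µM reference inhibitor; Evaluation: per-plate % inhibition versus controls.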
# M1 antag = blocks the rat M1 muscarinic receptor response to acetylcholine | 64,000 tested, 3.4% active | B-score at 10 µM | CHO-M1 cells, Fluo-4 calcium, ACh EC80 antagonist mode; active compounds read low | P08482;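 active = calcium fluorescence response, raw or row-and-column corrected B-score, differing from the plate sample mean either way at a set confidence level, mostly lower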
# M1 agonist conf = confirmation of rat M1 muscarinic receptor agonists | shares compounds with M1 agonist | CHO-M1 cells, Fluo-4 calcium fluorescence, agonist mode; actives lie on both sides | fluorescence change (max-min) at 10 µM | 1,700 tested, 19% active | AID 1488;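 active = fluorescence change differs from the solvent-only DMSO control mean at a set confidence level in both duplicate runs; inconclusive = differs from solvent-only control mean in just one of two runs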;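 also: an EC20 dose of acetylcholine follows compound addition during the same imaging run; raw fluorescence intensity difference in instrument units with no normalization to controls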
# M4 ag counter = counter-screen for M1 agonists: activity at rat M4 receptor. shares compounds with M1 agonist. CHO M4/Gqi5 cells, Fluo-4 calcium fluorescence, agonist mode; actives lie on both sides. fluorescence change (max-min) at 10 µM. 1,700 tested, 9% active. AID 1741;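 active = fluorescence change differing from the plate's solvent-only control wells at 99.7% confidence in both duplicates, whether higher or lower; inconclusive = differs from solvent controls in only one of two duplicates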
# M1 antag conf = confirmation of rat M1 muscarinic receptor antagonists; shares compounds with M1 antag; CHO-M1 cells, Fluo-4 calcium, ACh EC80 antagonism; active compounds read low; 1,700 tested, 43% active; calcium response (max-min fluorescence) at 10 µM;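 active = calcium response below the same-plate mean of wells given acetylcholine alone at its 80%-effect dose, minus 3 SD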;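 also: raw fluorescence intensity difference in arbitrary instrument units and not normalized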
# mGluR4 antag = mGluR4 (human) activity, M1 antagonist secondary assay; shares compounds with M1 antag; CHO-mGluR4 calcium flux, Fluo-4 fluorescence, glutamate EC80; active compounds read low; fluorescence response (max-min) at 10 µM; 1,700 tested, 0.9% active; AID 678;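 active = fluorescence response below the plate's average for near-maximal glutamate wells, less 3 SD of those wells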;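 also: raw unnormalized fluorescence span taken in the window right after glutamate addition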
# * hit, by the source's call; i = inactive; ? = inconclusive; nt = not tested or not shown. The list is not random: actives were taken first. Their share in the collection is about 6.6%.
SMILES,BAP1 block,HER2 expr 66K,JNK3 blocker,M1 agonist,HEK293 NFkB inh,M1 antag,M1 antag conf,mGluR4 antag,others
CCN(CC)CCN1C(=O)C(=O)/C(=C(/O)c2c(C)[nH]c(C(=O)OC)c2C)C1c1ccco1 (configuration not stated),i,84,2,-1.4,nt,0.2,nt,nt,
COc1ccc(-c2oc3ncnc(NCCN4CCOCC4)c3c2-c2ccc(OC)cc2)cc1,nt,52,6,0.75,23,0.019,nt,nt,
O=C1C2C3C=CC(C3)C2C(=O)N1c1ccccc1 (configuration not stated),i,95,5,1.1,17,0.46,nt,nt,
COc1cc(C2C3=C(CC(C)(C)CC3=O)Nc3c2c(=O)[nH]c(=O)n3Cc2ccccc2)ccc1O (configuration not stated),i,97,nt,-1.6,16,0.32,nt,nt,
CCC(=O)N1c2ccc(S(=O)(=O)CCC(=O)N3CCn4c3nc3ccccc34)cc2CC1C (configuration not stated),i,-15*,-2,0.61,-3,-3.3*,508,208,
COc1ccc(C2C(C(C)=O)=C(O)C(=O)N2Cc2ccccc2)cc1OC (configuration not stated),i,nt,nt,nt,nt,nt,nt,nt,
COc1ccc(N2CCN(C(=O)CNC(=O)Cn3c(C)cc4ccccc4c3=O)CC2)cc1,i,115,2,-0.86,20,-2.4*,642,245,
COc1cccc(C(=O)Nc2cccc(-c3nc4ncccc4o3)c2C)c1,i,87,6,1.3,8,0.42,nt,nt,
COc1ccccc1CNS(=O)(=O)c1cccc(S(=O)(=O)N2CCOCC2)c1,i,106,-6,1.3,6,-4.7*,605,209,
CCCCNc1c(C(=O)OCC)c(=O)[nH]c2ccccc12,i,113,0,0.032,12,0.6,nt,nt,
CCN(CCNC(=O)CC1Oc2ccccc2NC1=O)c1ccccc1 (configuration not stated),i,76,-6,0.68,2,-1.4,nt,nt,
COc1cccc(C(c2nnnn2Cc2ccccc2)N2CCN(C(=O)c3ccco3)CC2)c1OC (configuration not stated),i,127,-2,-2.3*,19,-11*,514,184,M1 agonist conf=-13;M4 ag counter=-13
Cc1cc(C(=O)OCC(=O)Nc2cc(C)on2)c2ccccc2n1,i,109,-5,-0.61,13,-6.1*,656,228,
Cc1ccc(S(=O)(=O)Cn2nnnc2C(C(C)C)N2CCc3ccccc3C2)cc1 (configuration not stated),nt,75,-7,-2,22,0.25,nt,nt,
O=C(CCN1CCc2ccccc2C1)c1ccc2c(c1)OCCO2,i,38,-4,-0.17,16,-5.7*,487*,254,
COc1ccc(C2NC(=O)NC(C)=C2C(=O)OC(C)C)cc1Br (configuration not stated),i,nt,nt,nt,nt,nt,nt,nt,
Nc1c(C(=O)OCC2CCCO2)c2nc3ccccc3nc2n1-c1ccc2c(c1)OCCO2 (configuration not stated),nt,69,1,5.9*,23,-0.2,nt,nt,M1 agonist conf=-12;M4 ag counter=?
CC(=O)c1c(C)[nH]c(C(=O)Nc2cc(C)ccc2C)c1C,i,100,-2,-0.043,18,-0.034,nt,nt,
CCCOC(=O)c1ccc(OCC(O)CN2CCN(C(=O)c3ccccc3)CC2)cc1 (configuration not stated),i,114,4,-0.36,10,-2*,502,240,
CN(C)C(CNC(=O)C1CCCN(C(=O)c2ccc(Cl)cc2)C1)c1ccco1 (configuration not stated),i,110,2,-0.016,21,-3.6*,666,267,
COc1ccc(-c2nc3cc(N=CC=Cc4cccc(Br)c4)ccc3o2)cc1,i,nt,nt,nt,nt,nt,nt,nt,
Cc1ccc(NC(=O)C2CCCN2S(=O)(=O)c2cccc3cccnc23)cc1F (configuration not stated),i,65,-1,0.18,4,0.96,nt,nt,
CCOC(=O)N1CCN(c2nc(-c3ccc(Cl)cc3)cs2)CC1,i,94,1,0.31,20,-1.1,nt,nt,
CCOC(=O)C1CCCN(C2CC(=O)N(c3cccc(C(F)(F)F)c3)C2=O)C1 (configuration not stated),i,104,-6,9*,11,-3.3*,619,238,M1 agonist conf=67*;M4 ag counter=-38
CCOC(=O)c1ccc(COC(=O)c2cc3ccccc3oc2=O)o1,i,81,-3,0.083,4,-2.4*,473*,206,
SMILES,BAP1 block,HER2 expr 66K,JNK3 blocker,M1 agonist,HEK293 NFkB inh,M1 antag,M1 antag conf,mGluR4 antag,others
CC(=O)NCC(=O)N(c1ccccc1)C1(C(=O)NC2CCCCC2)CCCCC1,nt,121,nt,-0.62,6,0.018,nt,nt,
CC(=O)N1CCc2cc(N=Cc3ccc(O)cc3)ccc21,i,nt,nt,nt,nt,nt,nt,nt,
CCC1Oc2ccccc2N(CC(=O)Nc2ccccc2OC)C1=O (configuration not stated),i,80,nt,0.22,2,-0.2,nt,nt,
COc1ccccc1N1CCN(Cc2ccc(OC)c(OC)c2OC)CC1,i,121,-2,-2.6*,20,-6.3*,601,197,M1 agonist conf=-16;M4 ag counter=-36
CC(C)C(NC(=O)COc1cccc(Br)c1)C(=O)O (configuration not stated),i,nt,nt,nt,nt,nt,nt,nt,
Cc1c(Cl)cccc1N1C(=O)C2ON(c3ccccc3)C(c3cccnc3)C2C1=O (configuration not stated),i,95,-3,0.32,nt,-2.1*,652,250,
Cc1ccc(-c2csc3nnc(SCC(=O)Nc4cccc(C)n4)n23)cc1,i,111,-3,3.9*,14,-0.63,nt,nt,M1 agonist conf=?;M4 ag counter=-13
CC(C)C(OC(=O)c1ccco1)C(=O)NC1CCCCC1 (configuration not stated),i,90,-3,2.2*,-1,0.25,nt,nt,M1 agonist conf=-17;M4 ag counter=-45
O=C(CC1SC(=Nc2ccccc2)N(c2ccccc2)C1=O)Nc1ccc([N+](=O)[O-])cc1 (configuration not stated),i,nt,nt,nt,nt,nt,nt,nt,
Nc1c(N2CCOCC2)cc(Cl)c2nonc12,i,118,-3,0.42,6,0.65,nt,nt,
CC1CCN(Cc2ccc(NC(=O)CC3Oc4ccccc4NC3=O)cc2)CC1 (configuration not stated),i,78,-5,-0.7,-5,-11*,24*,229,
Cc1ccc2c(CC(=O)Nc3ccc(N4CCN(C)CC4)cc3C)coc2c1,i,63,1,-1.4,-4,-3.2*,334*,247,
COc1cccc(N2C(=O)C3C(C2=O)C2C=CC3C23CC3)c1 (configuration not stated),i,135,3,0.12,12,-3.1*,655,190,
